Results of several laboratories.
Protocols differ between the studies behind these lines.
Tspo: Translocator protein (Tspo, Rattus norvegicus, UniProt P16257)
ADRA1A: Alpha-1A adrenergic receptor (ADRA1A, Homo sapiens, UniProt P35348)
HRH2: Histamine H2 receptor (HRH2, Homo sapiens, UniProt P25021)

| Compound | target | observed | mode | technique | Ki [nM] |
| --- | --- | --- | --- | --- | --- |
| CC[Si](C#Cc1ccc2c(c1)C=C([N+](=O)[O-])C(C(F)(F)F)O2)(CC)CC (stereo not shown) | Tspo | cell-free assay | – | radioligand | 500 |
| COc1ccc2c(c1)C(=O)N(CCN1CCN(c3ccccc3OC)CC1)C2 | ADRA1A | ligand displacement | – | radioligand | 15.9 |
| CC1(C)C=Cc2c(cc3oc(-c4ccccc4)c(O)c(=O)c3c2O)O1 | Peroxisome proliferator-activated receptor delta (PPARD, Homo sapiens, UniProt Q03181) | ligand displacement | – | TR-FRET | 1300 |
| CNC(=O)[C@@]12C[C@@H]1[C@@H](n1ccc3c(NC)ncnc31)[C@H](O)[C@@H]2O | Tspo | ligand displacement | – | radioligand | > 10000 |
| CC1=C(/C=C/C(C)=C/C=C/C(C)=C/c2cc(/C=C/C=C(C)/C=C/C3=C(C)CCCC3(C)C)cc[n+]2CCO)C(C)(C)CCC1 | Sterol 26-hydroxylase, mitochondrial (CYP27A1, Homo sapiens, UniProt Q02318) | enzyme activity | inhibitor | – | 2900 |
| CNc1nc(C#Cc2ccc(Cl)s2)nc2c1ncn2[C@H]1[C@H](O)[C@H](O)[C@]2(C(=O)OCCC3CCCCC3)C[C@H]12 | Tspo | ligand displacement | – | radioligand | > 10000 |
| O=C1c2ccccc2CCCN1CCCCN1CCN(c2ccccn2)CC1 | ADRA1A | ligand displacement | – | radioligand | 867 |
| CCCCN1CCC(COC(=O)c2ccc(N)c(OCF)c2)CC1 | ADRA1A | cell-free assay | – | radioligand | > 10000 |
| CN1CC(Oc2cnc(C#N)cc2-c2ccn3nc(NC(=O)C4CC4)cc3c2)C1 | Receptor-interacting serine/threonine-protein kinase 2 (RIPK2, Homo sapiens, UniProt O43353) | enzyme activity | inhibitor | – | 95 |
| CCNc1nc(C#Cc2ccccc2)nc2c1ncn2[C@H]1[C@H](O)[C@H](O)[C@@H]2C[C@@H]21 | Tspo | ligand displacement | – | radioligand | > 10000 |
| Cc1nc2cc(OCCCCN3CCN(c4cccc(Cl)c4Cl)CC3)ccc2s1 | HRH2 | ligand displacement | – | radioligand | 680 |
| CNC(=O)[C@@]12C[C@@H]1[C@@H](n1cnc3c(NC)nc(C#Cc4ccc(Cl)s4)nc31)[C@H](O)[C@@H]2O | Tspo | cell-free assay | – | radioligand | 859 |
| CCc1nc2cc(OCCCCN3CCC(c4cccc(Cl)c4Cl)CC3)ccc2s1 | HRH2 | ligand displacement | – | radioligand | 2100 |
| COc1ccccc1N1CCN(CCCCN2CCc3ccccc3C2=O)CC1 | ADRA1A | ligand displacement | – | radioligand | 11.1 |
| CCCCC(=O)[C@@]12C[C@@H]1[C@@H](n1ccc3c(NC)nc(C#Cc4ccc(Cl)s4)nc31)[C@H](O)[C@@H]2O | Tspo | ligand displacement | – | radioligand | > 10000 |
| COc1cccc(OC)c1OCCNCC1COc2ccccc2O1 (stereo not shown) | ADRA1A | ligand displacement | – | radioligand | 0.18 |
